Experimental data published in ChEMBL document CHEMBL4152223 (Eur J Med Chem, 2018).
pIC50: −log10 of the molar value. In brackets after ≈: the same amount, converted by molar mass.

What was measured:
HepG2 = test: Cytotoxicity against human HepG2 cells assessed as reduction in cell viability by MTS assay; assay type: cell-based
Method in brief: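 HepG2 human hepatocellular carcinoma cells (passage 2-4) were cultured in Eagle's MEM with 10% FBS, 1% L-glutamine and non-essential amino acids. Compounds were dissolved in DMSO and tested in triplicate at eight concentrations. Viability was read by colorimetric MTS tetrazolium reduction. Controls were 100% viability and 0% viability (10% DMSO). IC50 is the concentration reducing viability to 50% of control.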

Mycobacterium kansasii [1] = test: Antimycobacterial activity against Mycobacterium kansasii 6509/96 after 14 days; assay type: functional; settings: 6509/96, 336 h
Mycobacterium avium [2] = test: Antimycobacterial activity against INH/RIF/OFX resistant Mycobacterium avium 330/88 after 14 days; assay type: functional; settings: 330/88, 336 h
Mycobacterium avium [3] = test: Antimycobacterial activity against INH/RIF/OFX resistant Mycobacterium avium 330/88 after 21 days; assay type: functional; settings: 330/88, 504 h
Mycobacterium kansasii [4] = test: Antimycobacterial activity against Mycobacterium kansasii 6509/96 after 7 days; assay type: functional; settings: 6509/96, 168 h
Mycobacterium kansasii [5] = test: Antimycobacterial activity against Mycobacterium kansasii 6509/96 after 21 days; assay type: functional; settings: 6509/96, 504 h
Mycobacterium kansasii [6] = test: Antimycobacterial activity against Mycobacterium kansasii 235/80 after 7 days; assay type: functional; settings: 235/80, 168 h
[7] = tested on: Mycobacterium tuberculosis; test: Antimycobacterial activity against Mycobacterium tuberculosis H37Rv after 14 days; assay type: functional; settings: 336 h
Mycobacterium kansasii [8] = test: Antimycobacterial activity against Mycobacterium kansasii 235/80 after 14 days; assay type: functional; settings: 235/80, 336 h
Mycobacterium kansasii [9] = test: Antimycobacterial activity against Mycobacterium kansasii 235/80 after 21 days; assay type: functional; settings: 235/80, 504 h
[10] = tested on: Mycobacterium tuberculosis; test: Antimycobacterial activity against Mycobacterium tuberculosis H37Rv after 21 days; assay type: functional; settings: 504 h
[11] = Selectivity index, ratio of IC50 for human HepG2 cells to MIC for Mycobacterium tuberculosis H37Rv after 14 days; assay type: toxicity; settings: read-out: Selectivity Index
Method in brief: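 SI is calculated as HepG2 IC50 divided by MIC. HepG2 cells (passage 2-4) were grown in EMEM with 10% FBS, L-glutamine and non-essential amino acids. Compounds in DMSO were tested in triplicate at eight concentrations, and viability was read by MTS tetrazolium reduction. IC50 is the concentration reducing viability to 50% of control. 10% DMSO served as the 0% viability control.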

SMILES | pIC50 (HepG2) | MIC (Mycobacterium kansasii [1]) | MIC (Mycobacterium avium [2]) | MIC (Mycobacterium avium [3]) | MIC (Mycobacterium kansasii [4]) | MIC (Mycobacterium kansasii [5]) | MIC (Mycobacterium kansasii [6]) | MIC [7] | MIC (Mycobacterium kansasii [8]) | MIC (Mycobacterium kansasii [9]) | MIC [10] | selectivity ratio at 336 h [11]
CCCCCCCCCNC(=O)NNC(=O)c1ccncc1 | < 3.60 | 125 µM (≈ 38.3 µg/mL) | 250 µM (≈ 76.6 µg/mL) | 250 µM (≈ 76.6 µg/mL) | 62.5 µM (≈ 19.2 µg/mL) | 125 µM (≈ 38.3 µg/mL) | 32 µM (≈ 9.81 µg/mL) | 62.5 µM (≈ 19.2 µg/mL) | 62.5 µM (≈ 19.2 µg/mL) | 125 µM (≈ 38.3 µg/mL) | 125 µM (≈ 38.3 µg/mL) | 
CCCCCCCCCCCCCNc1nnc(-c2ccncc2)o1 |  | 250 µM (≈ 86.1 µg/mL) | 250 µM (≈ 86.1 µg/mL) | 250 µM (≈ 86.1 µg/mL) | 125 µM (≈ 43.1 µg/mL) | 250 µM (≈ 86.1 µg/mL) | 250 µM (≈ 86.1 µg/mL) | 250 µM (≈ 86.1 µg/mL) | 250 µM (≈ 86.1 µg/mL) | 250 µM (≈ 86.1 µg/mL) | 250 µM (≈ 86.1 µg/mL) | 
CCCCCCCCCCCCCCCNC(=O)NNC(=O)c1ccncc1 | < 4.12 | 62.5 µM (≈ 24.4 µg/mL) | 125 µM (≈ 48.8 µg/mL) | 125 µM (≈ 48.8 µg/mL) | 62.5 µM (≈ 24.4 µg/mL) | 125 µM (≈ 48.8 µg/mL) | 32 µM (≈ 12.5 µg/mL) | 32 µM (≈ 12.5 µg/mL) | 62.5 µM (≈ 24.4 µg/mL) | 62.5 µM (≈ 24.4 µg/mL) | 62.5 µM (≈ 24.4 µg/mL) | 
CCCCCCNC(=O)NNC(=O)c1ccncc1 | < 3.00 | 500 µM (≈ 132 µg/mL) | 500 µM (≈ 132 µg/mL) | 500 µM (≈ 132 µg/mL) | 250 µM (≈ 66.1 µg/mL) | 500 µM (≈ 132 µg/mL) | 250 µM (≈ 66.1 µg/mL) | 32 µM (≈ 8.46 µg/mL) | 250 µM (≈ 66.1 µg/mL) | 250 µM (≈ 66.1 µg/mL) | 32 µM (≈ 8.46 µg/mL) | > 31.3
CCCCCCCCCCCCCCCCCCNC(=O)NNC(=O)c1ccncc1 | < 4.30 | 250 µM (≈ 108 µg/mL) | 250 µM (≈ 108 µg/mL) | 250 µM (≈ 108 µg/mL) | 250 µM (≈ 108 µg/mL) | 250 µM (≈ 108 µg/mL) | 250 µM (≈ 108 µg/mL) | 250 µM (≈ 108 µg/mL) | 250 µM (≈ 108 µg/mL) | 250 µM (≈ 108 µg/mL) | 250 µM (≈ 108 µg/mL) | 
CNc1nnc(-c2ccncc2)o1 |  | 1000 µM (≈ 176 µg/mL) | > 1000 µM | > 1000 µM | 1000 µM (≈ 176 µg/mL) | 1000 µM (≈ 176 µg/mL) | 500 µM (≈ 88.1 µg/mL) | 500 µM (≈ 88.1 µg/mL) | 1000 µM (≈ 176 µg/mL) | > 1000 µM | 500 µM (≈ 88.1 µg/mL) | 
CCCCCCCCCCCNc1nnc(-c2ccncc2)o1 | 3.76 | 125 µM (≈ 39.6 µg/mL) | 500 µM (≈ 158 µg/mL) | 500 µM (≈ 158 µg/mL) | 125 µM (≈ 39.6 µg/mL) | 250 µM (≈ 79.1 µg/mL) | 8 µM (≈ 2.53 µg/mL) | 32 µM (≈ 10.1 µg/mL) | 16 µM (≈ 5.06 µg/mL) | 32 µM (≈ 10.1 µg/mL) | 32 µM (≈ 10.1 µg/mL) | 5.4
CCNc1nnc(-c2ccncc2)o1 |  | > 1000 µM | > 1000 µM | > 1000 µM | 1000 µM (≈ 190 µg/mL) | > 1000 µM | 1000 µM (≈ 190 µg/mL) | > 1000 µM | > 1000 µM | > 1000 µM | > 1000 µM | 
CCCCCCCCCCNC(=O)NNC(=O)c1ccncc1 | < 3.60 | 250 µM (≈ 80.1 µg/mL) | 500 µM (≈ 160 µg/mL) | 500 µM (≈ 160 µg/mL) | 125 µM (≈ 40.1 µg/mL) | 250 µM (≈ 80.1 µg/mL) | 32 µM (≈ 10.3 µg/mL) | 16 µM (≈ 5.13 µg/mL) | 62.5 µM (≈ 20 µg/mL) | 125 µM (≈ 40.1 µg/mL) | 32 µM (≈ 10.3 µg/mL) | 
CCCCNc1nnc(-c2ccncc2)o1 |  | 1000 µM (≈ 218 µg/mL) | > 1000 µM | > 1000 µM | 1000 µM (≈ 218 µg/mL) | 1000 µM (≈ 218 µg/mL) | 500 µM (≈ 109 µg/mL) | 250 µM (≈ 54.6 µg/mL) | 1000 µM (≈ 218 µg/mL) | 1000 µM (≈ 218 µg/mL) | 500 µM (≈ 109 µg/mL) | 
CCCCCCNc1nnc(-c2ccncc2)o1 |  | 250 µM (≈ 61.6 µg/mL) | 500 µM (≈ 123 µg/mL) | 500 µM (≈ 123 µg/mL) | 125 µM (≈ 30.8 µg/mL) | 500 µM (≈ 123 µg/mL) | 250 µM (≈ 61.6 µg/mL) | 250 µM (≈ 61.6 µg/mL) | 500 µM (≈ 123 µg/mL) | 500 µM (≈ 123 µg/mL) | 250 µM (≈ 61.6 µg/mL) | 
CCCCCCCCCCCCCCCNc1nnc(-c2ccncc2)o1 |  | 250 µM (≈ 93.1 µg/mL) | 250 µM (≈ 93.1 µg/mL) | 500 µM (≈ 186 µg/mL) | 125 µM (≈ 46.6 µg/mL) | 250 µM (≈ 93.1 µg/mL) | 62.5 µM (≈ 23.3 µg/mL) | 125 µM (≈ 46.6 µg/mL) | 125 µM (≈ 46.6 µg/mL) | 250 µM (≈ 93.1 µg/mL) | 125 µM (≈ 46.6 µg/mL) | 
CCCCCCCCCCCCCCCCCCNc1nnc(-c2ccncc2)o1 |  | 500 µM (≈ 207 µg/mL) | 500 µM (≈ 207 µg/mL) | 500 µM (≈ 207 µg/mL) | 250 µM (≈ 104 µg/mL) | 500 µM (≈ 207 µg/mL) | 250 µM (≈ 104 µg/mL) | 125 µM (≈ 51.8 µg/mL) | 250 µM (≈ 104 µg/mL) | 250 µM (≈ 104 µg/mL) | 250 µM (≈ 104 µg/mL) | 
CCCCCCCCCCNc1nnc(-c2ccncc2)o1 | < 4.30 | 16 µM (≈ 4.84 µg/mL) | 32 µM (≈ 9.68 µg/mL) | 62.5 µM (≈ 18.9 µg/mL) | 16 µM (≈ 4.84 µg/mL) | 16 µM (≈ 4.84 µg/mL) | 8 µM (≈ 2.42 µg/mL) | 16 µM (≈ 4.84 µg/mL) | 16 µM (≈ 4.84 µg/mL) | 16 µM (≈ 4.84 µg/mL) | 16 µM (≈ 4.84 µg/mL) | 
CCCCCCCNc1nnc(-c2ccncc2)o1 |  | 500 µM (≈ 130 µg/mL) | 500 µM (≈ 130 µg/mL) | 500 µM (≈ 130 µg/mL) | 250 µM (≈ 65.1 µg/mL) | 500 µM (≈ 130 µg/mL) | 250 µM (≈ 65.1 µg/mL) | 125 µM (≈ 32.5 µg/mL) | 500 µM (≈ 130 µg/mL) | 500 µM (≈ 130 µg/mL) | 125 µM (≈ 32.5 µg/mL) | 
